Sampled rows, rich in hits. Any-hit rate of the full collection: about 12%.
Diaphorase act = compounds boosting diaphorase resazurin reduction – biochemical, uHTS, resorufin fluorescence, counter-screen for diaphorase-coupled primary assays, primary screen; Diaphorase/resazurin coupled assay, 16 min; hits give high values; 1 = vehicle wells, 0 = NADH-free wells; activation factor at 20 µM; hit rate 0.005% among 190,000;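 active = diaphorase activity raised at least twofold by the compound at 20 µM; inactive = activation factor below 2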
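Assay system: bacterial diaphorase enzyme (C. kluyveri) / Input: enzyme 0.07 U/mL final / Medium: 50 mM HEPES pH 7.4 with 4.542 mM MgCl2, 0.005% Tween 20 / Doses: single compound dose of 20 µM, 1% DMSO final / Incubation: 16 min enzyme reaction, ambient temperature / Signal: fluorescence, excitation 544 nm and emission 590 nm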
KCC2 mod = KCC2 cotransporter modulators, thallium flux, primary screen, cell-based, HEK293 KCC2, FluoZin-2 fluorescence, MLSMR; hit rate 2.2% among 190,000; B-score of Tl+ flux slope (higher = more flux/activation; lower = inhibition) at 10 µM; AID 1456, 2008; KCC2 cells, thallium flux FluoZin-2 fluorescence; Solute carrier family 12 member 5 (Homo sapiens), Q9H2X9;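 active = thallium flux slope and its plate-corrected score both differing from the plate sample mean at a set confidence after two filtering rounds, in either direction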;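 note: slope of fluorescence scaled to starting intensity during 10 to 20 s after thallium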
WT yeast gro inh = growth inhibition of WT strain, primary screen, mitochondrial fusion inhibitor project, WT and mutant strains, chemical genetic. mitochondrial fusion phenotypic screen. inhibition, % at 10 µM. hit rate 2.1% among 190,000. AID 1362, 2008; in the data active = inhibition above about 58%; tested in S. cerevisiae
ROMK mod = ROMK potassium channel modulators, primary screen, cell-based, thallium flux, MLSMR library; Tet-inducible ROMK, thallium flux fluorescence; actives lie on both sides; B-score at 10 µM; hit rate 2% among 130,000; AID 1918, 2009;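 active = signal ratio slope over the read window, or its plate-corrected B-score, at least 3 SD from the plate mean, either direction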;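 note: B-score of the F/F0 ratio slope over 7 to 12 s after thallium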
Target sequence (P48048 whole entry, looked up): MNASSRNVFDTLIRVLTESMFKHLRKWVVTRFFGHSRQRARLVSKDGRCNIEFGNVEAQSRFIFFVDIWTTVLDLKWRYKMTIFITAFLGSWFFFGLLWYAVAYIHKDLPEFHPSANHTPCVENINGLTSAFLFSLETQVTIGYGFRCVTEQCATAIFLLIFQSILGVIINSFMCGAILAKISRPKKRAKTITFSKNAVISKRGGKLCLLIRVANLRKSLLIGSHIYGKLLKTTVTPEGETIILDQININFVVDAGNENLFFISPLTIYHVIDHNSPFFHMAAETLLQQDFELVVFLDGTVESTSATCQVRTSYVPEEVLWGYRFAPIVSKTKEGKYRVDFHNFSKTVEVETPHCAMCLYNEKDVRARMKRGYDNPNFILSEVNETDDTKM
Lmaj promast = Leishmania major promastigote growth inhibition, primary screen. AID 1063, 2008. Leishmania major promastigotes, resazurin fluorescence viability. inhibition, % at 10 µM. hit rate 9% among 200,000; in the data active = inhibition above about 50%;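 note: promastigotes grown with compound for 44 hours at 28 °C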
Diaphorase inh = diaphorase inhibitors and chemical oxidizers, primary screen, counter-screen for diaphorase-coupled primary assays, biochemical, uHTS, resorufin fluorescence. diaphorase resazurin-to-resorufin fluorescence, NADH, 16 min; bacterial (C. kluyveri) enzyme, not human. inhibition, % at 20 µM. hit rate 0.69% among 190,000. AID 1217, 2008;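 active = primary screen inhibition at 20 µM above a set limit, cut at about 50% in these data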;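 note: plate controls were DMSO with full reaction for no effect and wells lacking NADH for full effect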
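Test system: Clostridium kluyveri diaphorase enzyme / Quantity: diaphorase at 0.14 U/mL in enzyme working solution / Incubation: 16-min room-temperature incubation before reading / Benchmarks: NADH-free wells as positive control, DMSO-only neutral wells / Signal: resorufin fluorescence 544/590 nm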
* hit, by the source's call; x = no result shown.

SMILES | Diaphorase act | KCC2 mod | WT yeast gro inh | ROMK mod | Lmaj promast | Diaphorase inh
CC(C)C(c1nnnn1C1CCCCC1)N1CCc2ccccc21 (stereo not given) | 0.9 | -0.78 | 12 | x | 16 | 13
CN(C)c1ccnc(-n2cccc2/C=N/OCc2ccccc2)c1C#N | 0.9 | 0.0007 | -4 | -1 | -4 | 10
CCOc1ccccc1OCCOCCN1CC(C)OC(C)C1 (stereo not given) | 0.8 | x | 2 | x | 63* | 21
CCCCCn1c(NC(=O)c2ccco2)c(S(=O)(=O)c2ccc(C)cc2)c2nc3ccccc3nc21 | 0.5 | -0.59 | 5 | x | -10 | 48
O=C(Cn1cnc2c(nnn2Cc2ccc(Cl)cc2)c1=O)N1CCCc2ccccc21 | 0.8 | 0.61 | -7 | 0.64 | -6 | 22
CC1=CC(C)(C)Nc2ccc(OC(=O)C(C)N3C(=O)c4ccccc4C3=O)cc21 (stereo not given) | 0.6 | 0.95 | 6 | x | 101* | 36
COc1ccc(-n2nc3cc(C)c(NC(C)=O)cc3n2)cc1 | 1 | x | -3 | 1.1 | -3 | -3
CCSC1=N/C(=C\c2ccc(-c3ccccc3[N+](=O)[O-])o2)C(=O)S1 | 0.4 | -1.3 | -7 | x | -7 | 63*
Nc1nc2ccccc2n1C(=O)c1cccs1 | 1 | 0.7 | 18 | -0.052 | 23 | 1
O=C(c1ccc2c3c(cccc13)CC2)C1CCCN(Cc2ccc(OCCO)cc2)C1 (stereo not given) | 1 | 0.38 | 4 | -0.069 | 88* | -4
COc1ccc(C(=O)c2c(C)c3ccccc3n2CC(O)CNC(C)C)cc1 (stereo not given) | 1.2 | -0.3 | -5 | -1.1 | 97* | -17
CCCCNC(=O)Cn1nc([N+](=O)[O-])c([N+](=O)[O-])c1C | 1 | -0.31 | -11 | 0.55 | 79* | 0
Cc1cccc2sc(NNC(=O)c3ccc(S(=O)(=O)N4CC(C)CC(C)C4)cc3)nc12 (stereo not given) | 0.7 | -0.26 | -14 | -1.1 | 99* | 25
CC1=CC(=O)c2c(O)ccc(O)c2C1=O | 0.5 | -5.1* | 35 | x | 98* | 54*
CN(Cc1ccccc1)C(=O)c1cc2ccccc2o1 | 0.9 | -0.92 | -19 | -1 | -2 | 13
COc1ccccc1C1C(C(C)=O)=C(C)N=c2s/c(=C\c3cc(OC)c(OC)c(OC)c3)c(=O)n21 (stereo not given) | 0.8 | -0.58 | 19 | x | 55* | 20
O=c1[nH][nH]c(-c2ccccc2O)c1C(C[N+](=O)[O-])c1ccc(Cl)cc1Cl (stereo not given) | 0.7 | 0.35 | -2 | 0.36 | 98* | 31
CN1CCN(Cc2ccc(Sc3ccc(Cl)cc3)c([N+](=O)[O-])c2)CC1 | 1.1 | 1.3 | 86* | -0.76 | 100* | -11
CCOc1cc(/C=C(\C#N)C(=O)NCC2CCCO2)ccc1O (stereo not given) | 1.1 | 0.5 | 3 | -0.98 | 64* | -11
Cc1ccc(-n2nnc3c(=O)n(CC(=O)OCc4ccccc4)cnc32)cc1 | 0.9 | -1.2 | 11 | x | -2 | 14
COCC(=O)N1CCN(c2nc3ccccc3o2)CC1 | 1.1 | 0.077 | -16 | 0.58 | -1 | -10
CCN(CC)N=Nc1ccc(C(=O)O)cc1 | 0.9 | -0.5 | -6 | 1.8 | 69* | 15
O=c1c(Cl)c(Cl)cnn1Cc1ccc(F)cc1 | 0.8 | -3.2 | 20 | -2.2 | 73* | 15
O=Nc1ccc(O)c2ncccc12 | x | 0.33 | x | x | x | x
CC(C)(C)SCCNC(=O)Nc1ccccc1 | 0.9 | 0.53 | 10 | x | 54* | 10
SMILES | Diaphorase act | KCC2 mod | WT yeast gro inh | ROMK mod | Lmaj promast | Diaphorase inh
Cc1ccc(S(=O)(=O)NCC(=O)N(c2ccccc2)C(C(=O)NCc2ccccc2)c2ccco2)cc1 (stereo not given) | 0.5 | -1.8 | 6 | -1.9 | 2 | 51*
CC1CC(C)CN(C2CCN(Cc3cccnc3)CC2)C1 (stereo not given) | 0.8 | 0.024 | 63* | 0.61 | -4 | 16
CCCCC(=O)NC(Nc1sc2c(c1C(N)=O)CCCC2)(C(=O)OCC)C(F)(F)F (stereo not given) | 0.9 | -0.31 | -3 | -0.51 | -1 | 8
CCS(=O)(=O)N1Cc2ccccc2CC1C(=O)Nc1nc2ccc(C)cc2s1 (stereo not given) | 0.9 | 0.27 | 43 | 0.39 | 92* | 13
COc1ccc(NC(=O)CSc2nnc(C3CCCCC3)n2-c2ccccc2)cc1 | 0.9 | -0.67 | -2 | x | 70* | 10
COc1ccccc1CNC(=O)COC(=O)[C@H](Cc1c[nH]c2ccccc12)NC(=O)c1cccs1 | 0.6 | -0.85 | 6 | x | -6 | 35
O=C(c1ccco1)N1CCN(C(=O)c2cc(-c3ccncc3)nc3ccc(Br)cc23)CC1 | x | x | x | 1.2 | 14 | x
COP(=O)(OC)c1nc(-c2cccc3ccccc23)oc1N1CCCCC1 | 0.8 | -0.65 | 28 | -0.35 | 41 | 17
CC1CCN(CCC(=O)Nc2ccc(Cl)cc2)CC1 | 0.8 | 1.2 | -26 | -0.38 | 4 | 25
OCC1(Cc2ccccc2)CCN(C2CCN(c3ccc(F)c(F)c3)CC2)CC1 | x | 0.33 | -23 | x | 98* | x
COc1ccccc1C(=O)N/C(=C/c1ccc(Br)cc1)C(=O)N1CCCC1 | 1.1 | -0.92 | -6 | 0.38 | 4 | -10
CCCSc1nc(-n2ncc(C#N)c2N)c2c3c(sc2n1)CCC(C)C3 (stereo not given) | 0.8 | x | 64* | -0.081 | 8 | 20
Cc1cccc(/C=N\NC(=O)c2ccc(Cl)cc2)c1O | 0.9 | 0.24 | -7 | 1 | 72* | 8
CCOc1c(Br)cc(/C=N\NC(=O)c2ccccc2)cc1OC | 0.8 | -0.86 | -2 | 0.8 | 46 | 23
O=C(N=C1N=C2C=CC(Br)=CN2Cc2ccccc21)c1ccc([N+](=O)[O-])cc1[N+](=O)[O-] | x | -0.66 | x | x | x | x
O=C(CSCc1nc2ccccc2[nH]1)Nc1ccc(Oc2ccccc2)cc1 | 0.8 | -0.76 | 21 | -2.2 | 64* | 19
CC(=O)Nc1ccc(S(=O)(=O)NCC(=O)OCC(=O)NC(=O)C2CCCCC2)cc1 | 0.8 | 0.21 | 2 | 0.32 | -7 | 16
COc1cccc(Oc2cncnc2-c2ccc(OC)cc2O)c1 | 0.8 | -0.69 | 24 | x | 93* | 16
C=CCn1c(=O)n(C(=O)OCC)c2cc(Br)ccc21 | 1 | x | -3 | -2.1 | 1 | 4
C=CCn1c(=O)/c(=C/c2ccc(Cl)cc2)s/c1=C(/C#N)c1nnc2n1CCCCC2 | 0.8 | -0.52 | 19 | x | 94* | 23
COCCNS(=O)(=O)c1cc(C)c(C)cc1C | 0.9 | 0.97 | 9 | -0.65 | -3 | 13
O=C1CSC(c2cn(-c3ccccc3)nc2-c2ccccc2)N1Cc1ccco1 (stereo not given) | 0.8 | 0.14 | 45 | x | 36 | 25
CCCC[C@@H]1CNC(=S)N1CCc1cccc2ccccc12 | 0.7 | 0.86 | 75* | x | 20 | 31
Cc1c(C(=O)NCCCN2CCOCC2)oc2c1C1(CCC2)SCCS1 | 0.8 | 0.4 | -17 | 0.082 | 88* | 18
